Data taken from ChEMBL document CHEMBL1141179 (J Med Chem, 2005).
Bridge positions count the residues as written; N and C are the ends. Square brackets hold non-standard residues; d marks the D form. Peptide text beside a SMILES is read from it.

Columns and labels:
Rattus norvegicus [1] = species on record: Rattus norvegicus; test: Relative potency of compound to inhibit insulin secretion […]; type: functional
Rattus norvegicus [2] = species on record: Rattus norvegicus; test: Relative potency of compound to inhibit growth hormone secretion in rat anterior pituitary cells; type: functional, Pituitary gland cell
Rattus norvegicus [3] = species on record: Rattus norvegicus; test: Relative potency of compound to inhibit glucagon secretion […]; type: functional
[4] = target: Somatostatin receptor type 4 (Homo sapiens, UniProt P31391); test: Inhibition of 125I-[Leu8,D-Trp22,Tyr25]SRIF-28 binding to human somatostatin receptor type 4
Chain of Somatostatin receptor type 4 (P31391 whole entry): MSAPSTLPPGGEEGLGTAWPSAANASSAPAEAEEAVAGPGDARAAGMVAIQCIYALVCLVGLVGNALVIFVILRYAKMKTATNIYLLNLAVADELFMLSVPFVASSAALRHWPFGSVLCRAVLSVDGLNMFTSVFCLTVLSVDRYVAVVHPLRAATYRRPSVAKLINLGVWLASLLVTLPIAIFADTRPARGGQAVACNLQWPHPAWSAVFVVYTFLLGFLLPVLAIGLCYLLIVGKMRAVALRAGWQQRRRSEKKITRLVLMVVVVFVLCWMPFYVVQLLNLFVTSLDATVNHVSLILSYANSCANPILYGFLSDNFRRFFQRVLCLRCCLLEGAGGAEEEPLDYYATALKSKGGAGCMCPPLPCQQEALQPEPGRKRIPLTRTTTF

[5] = target: Somatostatin receptor type 5 (Homo sapiens, UniProt P35346); test: Inhibition of 125I-[Leu8,D-Trp22,Tyr25]SRIF-28 binding to human somatostatin receptor type 5
Chain of Somatostatin receptor type 5 (P35346 whole entry): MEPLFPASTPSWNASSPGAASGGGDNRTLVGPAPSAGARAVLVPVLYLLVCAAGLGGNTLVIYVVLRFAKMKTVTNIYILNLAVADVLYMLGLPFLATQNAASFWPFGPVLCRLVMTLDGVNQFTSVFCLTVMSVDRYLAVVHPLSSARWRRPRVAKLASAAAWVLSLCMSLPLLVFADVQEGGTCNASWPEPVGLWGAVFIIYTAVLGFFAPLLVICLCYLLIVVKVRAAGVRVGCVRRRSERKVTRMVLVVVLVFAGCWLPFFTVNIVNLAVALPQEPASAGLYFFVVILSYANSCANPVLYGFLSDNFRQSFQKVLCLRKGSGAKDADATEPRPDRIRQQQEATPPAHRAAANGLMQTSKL
Summary of the method: (§1)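 Human sst1 or sst5 receptor stably expressed in CHO-K1 cells. 20 µm cryostat sections of cell membrane pellets were used for receptor autoradiography. IC50 (nM) came from competitive radioligand displacement. Values are mean ± SEM when N ≥ 3; otherwise mean with single values.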

[6] = target: Somatostatin receptor type 3 (Homo sapiens, UniProt P32745); test: Inhibition of 125I-[Leu8,D-Trp22,Tyr25]SRIF-28 binding to human somatostatin receptor type 3
Chain of Somatostatin receptor type 3 (P32745 whole entry): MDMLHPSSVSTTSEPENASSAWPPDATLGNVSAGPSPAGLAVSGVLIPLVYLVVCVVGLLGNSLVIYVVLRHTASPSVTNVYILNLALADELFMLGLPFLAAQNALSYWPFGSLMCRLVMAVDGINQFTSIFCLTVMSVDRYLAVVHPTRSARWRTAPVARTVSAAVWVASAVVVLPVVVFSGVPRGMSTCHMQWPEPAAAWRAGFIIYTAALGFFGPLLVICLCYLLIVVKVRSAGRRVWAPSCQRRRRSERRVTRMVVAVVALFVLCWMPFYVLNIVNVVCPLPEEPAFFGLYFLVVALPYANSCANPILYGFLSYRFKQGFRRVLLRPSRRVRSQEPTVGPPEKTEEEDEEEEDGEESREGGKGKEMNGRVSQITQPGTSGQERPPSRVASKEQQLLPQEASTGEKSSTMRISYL
Summary of the method: (§2)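 Human sst2 or sst3 receptor stably expressed in CCL39 cells. 20 µm cryostat sections of cell membrane pellets were used for autoradiographic binding. IC50 (nM) came from competitive displacement. Values are mean ± SEM when N ≥ 3; otherwise mean with single values.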

[7] = target: Somatostatin receptor type 1 (Homo sapiens, UniProt P30872); test: Inhibition of 125I-[Leu8,D-Trp22,Tyr25]SRIF-28 binding to human somatostatin receptor type 1; summary of the method: as §1
Chain of Somatostatin receptor type 1 (P30872 whole entry): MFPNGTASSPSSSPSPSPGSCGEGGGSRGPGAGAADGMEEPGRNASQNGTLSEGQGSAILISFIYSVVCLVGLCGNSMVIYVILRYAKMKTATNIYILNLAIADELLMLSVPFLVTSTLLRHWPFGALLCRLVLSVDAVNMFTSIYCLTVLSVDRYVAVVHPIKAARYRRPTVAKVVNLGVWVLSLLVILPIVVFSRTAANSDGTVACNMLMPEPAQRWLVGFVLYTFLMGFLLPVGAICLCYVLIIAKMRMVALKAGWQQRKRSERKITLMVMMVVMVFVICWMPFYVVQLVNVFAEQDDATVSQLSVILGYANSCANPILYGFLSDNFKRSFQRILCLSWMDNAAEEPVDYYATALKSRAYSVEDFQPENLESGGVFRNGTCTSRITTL

[8] = target: Somatostatin receptor type 2 (Homo sapiens, UniProt P30874); test: Inhibition of 125I-[Leu8,D-Trp22,Tyr25]SRIF-28 binding to human somatostatin receptor type 2; summary of the method: as §2
Chain of Somatostatin receptor type 2 (P30874 whole entry): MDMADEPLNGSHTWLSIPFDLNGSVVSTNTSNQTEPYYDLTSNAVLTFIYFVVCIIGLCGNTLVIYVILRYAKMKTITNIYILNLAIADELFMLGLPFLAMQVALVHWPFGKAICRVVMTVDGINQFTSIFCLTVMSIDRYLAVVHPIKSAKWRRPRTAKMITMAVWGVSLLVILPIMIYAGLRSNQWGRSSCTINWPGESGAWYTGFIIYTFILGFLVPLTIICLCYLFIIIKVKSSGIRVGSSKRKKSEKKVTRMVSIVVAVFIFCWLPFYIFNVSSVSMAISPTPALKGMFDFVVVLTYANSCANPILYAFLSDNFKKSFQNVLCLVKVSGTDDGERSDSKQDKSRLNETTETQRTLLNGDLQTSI

| IC50 [4] [µM] | IC50 [5] [µM] | IC50 [6] [µM] | IC50 [7] [µM] | IC50 [8] [µM] | SMILES | Relative potency (Rattus norvegicus [1]) | Relative potency (Rattus norvegicus [2]) | Relative potency (Rattus norvegicus [3]) |
| --- | --- | --- | --- | --- | --- | --- | --- | --- |
|  |  |  |  |  | NCCCC[C@@H]1NC(=O)[C@@H](Cc2c[nH]c3ccccc23)NC(=O)[C@H](Cc2ccccc2)NC(=O)[C@H](Cc2ccccc2)NC(=O)[C@@H](N)CSSC[C@@H](C(=O)O)NC(=O)[C@H](Cc2ccccc2)NC1=O | <1 | <0.01 | <1 |
|  |  |  |  |  | C[C@@H](O)[C@@H]1NC(=O)[C@H](Cc2ccccc2)NC(=O)[C@H]([C@@H](C)O)NC(=O)[C@H](CCCCN)NC(=O)[C@@H](Cc2c[nH]c3ccccc23)NC(=O)[C@H](Cc2ccccc2)NC(=O)[C@H](Cc2ccccc2)NC(=O)[C@H](CC(N)=O)NC(=O)[C@@H](N)CSSC[C@@H](C(=O)O)NC1=O | 75 | 8 |  |
|  |  |  |  |  | C[C@@H](O)[C@@H]1NC(=O)[C@H](CCCCN)NC(=O)[C@@H](Cc2c[nH]c3ccccc23)NC(=O)[C@H](Cc2ccccc2)NC(=O)[C@H](Cc2ccccc2)NC(=O)[C@@H](N)CSSC[C@@H](C(=O)O)NC1=O | <1 | 0.07 | <1 |
|  |  |  |  |  | C[C@@H](O)[C@@H]1NC(=O)[C@H](CCCCN)NC(=O)[C@@H](Cc2c[nH]c3ccccc23)NC(=O)[C@H](Cc2ccccc2)NC(=O)[C@H](Cc2ccccc2)NC(=O)[C@H](CC(N)=O)NC(=O)[C@@H](N)CSSC[C@@H](C(=O)O)NC(=O)[C@H](Cc2ccccc2)NC1=O | 72 | <1 | <1 |
|  |  |  |  |  | C[C@@H](O)[C@@H]1NC(=O)[C@H](CCCCN)NC(=O)[C@@H](Cc2c[nH]c3ccccc23)NC(=O)[C@H](Cc2ccccc2)NC(=O)[C@H](Cc2ccccc2)NC(=O)[C@H](CCCCN)NC(=O)[C@@H](N)CSSC[C@@H](C(=O)O)NC(=O)[C@H](Cc2ccccc2)NC1=O | 310 | 15 | 115 |
|  |  |  |  |  | C[C@@H](O)[C@@H]1NC(=O)[C@H](Cc2ccccc2)NC(=O)[C@H]([C@@H](C)O)NC(=O)[C@H](CCCCN)NC(=O)[C@@H](Cc2c[nH]c3ccccc23)NC(=O)[C@H](Cc2ccccc2)NC(=O)[C@H](Cc2ccccc2)NC(=O)[C@@H](N)CSSC[C@@H](C(=O)O)NC(=O)[C@H](CO)NC1=O | 700 | 110 | <1 |
| > 1 | > 1 | > 1 | > 1 | > 1 | CC(C)NCc1ccc(C[C@@H]2NC(=O)[C@@H](Cc3c[nH]c4ccccc34)NC(=O)[C@@H]3CCC(=O)NCC[C@H](NC(=O)[C@H]([C@@H](C)O)NC2=O)C(=O)N[C@@H]([C@@H](C)O)C(=O)N[C@@H](CO)C(=O)N[C@H](C(=O)O)CSSC[C@H](NC(=O)[C@@H](N)Cc2ccc(O)cc2)C(=O)N[C@@H](CCCCN)C(=O)N[C@@H](Cc2ccccc2)C(=O)N3)cc1 |  |  |  |
| 0.229 | > 1 | > 1 | > 1 | 0.531 | C[C@@H](O)[C@@H]1NC(=O)[C@H](CCCCN)NC(=O)[C@@H](Cc2c[nH]c3ccccc23)NC(=O)[C@H](Cc2ccccc2)NC(=O)[C@@H](N)CSSC[C@@H](C(=O)O)NC(=O)[C@H](Cc2ccccc2)NC1=O |  |  |  |
| > 1 | > 1 | > 1 | 0.016 | > 1 | CC(C)NCc1ccc(C[C@@H]2NC(=O)[C@@H](Cc3c[nH]c4ccccc34)NC(=O)[C@@H]3CCC(=O)NCCCCCC[C@H](NC(=O)[C@H](Cc4ccccc4)NC(=O)[C@H]([C@@H](C)O)NC2=O)C(=O)N[C@@H](CO)C(=O)N[C@H](C(=O)O)CSSC[C@H](NC(=O)[C@@H](N)Cc2ccc(O)cc2)C(=O)N[C@@H](CCCCN)C(=O)N[C@@H](Cc2ccccc2)C(=O)N3)cc1 |  |  |  |
|  |  |  |  |  | C[C@@H](O)[C@@H]1NC(=O)[C@H](CCCCN)NC(=O)[C@@H](Cc2c[nH]c3ccccc23)NC(=O)[C@H](Cc2ccccc2)NC(=O)[C@H](Cc2ccccc2)NC(=O)[C@@H](N)CSSC[C@@H](C(=O)O)NC(=O)[C@H](Cc2ccccc2)NC1=O (H-CFF[dW]KTFC-OH; disulfide 1-8) | 45 | 4 | 7 |
